Bioassay records: PubChem BioAssay, several laboratories
FLuc inhib CS: counter-screen for luciferase assay inhibitors: firefly luciferase inhibition | inhibition, % at 10 µM | 1.5% of 200,000 active | AID 1006 | ATPLite firefly luciferase biochemical luminescence, 10 min;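 active means inhibition above about 50% when tested at 10 µM, limit read from the data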
Target sequence (P08659 whole entry, looked up): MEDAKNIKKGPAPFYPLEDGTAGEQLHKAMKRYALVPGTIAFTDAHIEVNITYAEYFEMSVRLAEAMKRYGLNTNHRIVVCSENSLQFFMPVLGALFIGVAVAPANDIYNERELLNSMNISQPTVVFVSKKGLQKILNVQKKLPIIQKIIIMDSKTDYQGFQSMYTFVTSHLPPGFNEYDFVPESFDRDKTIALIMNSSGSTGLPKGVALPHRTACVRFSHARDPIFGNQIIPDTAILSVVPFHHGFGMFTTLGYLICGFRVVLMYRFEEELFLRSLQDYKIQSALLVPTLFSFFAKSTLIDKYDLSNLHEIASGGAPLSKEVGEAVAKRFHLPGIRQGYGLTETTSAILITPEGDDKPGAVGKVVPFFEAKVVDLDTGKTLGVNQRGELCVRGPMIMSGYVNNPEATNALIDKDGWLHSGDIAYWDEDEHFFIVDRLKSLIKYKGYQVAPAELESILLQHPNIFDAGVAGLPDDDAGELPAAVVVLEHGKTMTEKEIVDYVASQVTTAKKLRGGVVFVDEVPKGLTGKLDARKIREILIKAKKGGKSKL
HSP90 refold inh: blocks HSP90-mediated luciferase refolding in reticulocyte lysate; Rabbit reticulocyte lysate, luciferase refolding luminescence, 3 h; inhibition, % at 5.6 µM; 0.91% of 290,000 active;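 active means inhibition above the screen-wide mean plus 3 SD, computed separately per campaign, cut at about 16% in these data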;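 further: 0% = DMSO wells and 100% = 60 µM geldanamycin wells; inhibitors lower the luminescence because luciferase stays unfolded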
FLuc stim CS: firefly luciferase counter-screen for stimulation assays; P08659; ATPlite luciferase biochemical, luminescence, 10 min; 0 = ATP-free wells, 1 = DMSO control; activation factor at 10 µM; 200,000 tested, under 10 active; AID 1027;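 active means luciferase activation factor, scaled between plate controls, of at least 2 with compound at 10 µM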
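assay system = Luciferase/luciferin detection reagent, cell-free biochemical luciferase assay | also added = ATP substrate | times = 10 min post-reagent at room temperature | measured by = luminescence from luciferase reaction | measure = luciferase activation, seen as luminescence increase over controls | benchmarks = low control with PBS replacing ATP, high control enzyme plus ATP without compound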
PPC-1+TRAIL kill: compounds killing PPC-1 cancer cells with TRAIL present (potentiator screen, no TRAIL-free arm); PPC-1 cells + TRAIL, ATPLite viability luminescence; cell killing (% activity), % at 4 µM or 5 µM; 0.41% of 220,000 active; AID 1443;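 active means cell killing above 50% in the first pass at 4 µM, then a duplicate retest at 5 µM averaging 50% or more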;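 further: plate controls were cells with TRAIL plus DMSO for no effect and medium-only wells lacking cells for full effect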
C8 TRAIL sens: sensitizes caspase-8 expressing cells to TRAIL; NB7+C8 cells + TRAIL, ATPlite viability luminescence; AID 624354; inhibition (viability loss, TRAIL sensitization), % at 10 µM; 1% of 360,000 active;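 active means compounds causing at least 50% loss of cell viability in the single-dose screen, relative to plate controls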
STAT3 inh-1: STAT3 signaling inhibition; 0.89% of 190,000 active; U3A cells, IL-6 STAT3-luciferase reporter, luminescence; host cell line lacks STAT1; inhibition, % at 5.5 µM;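 active means inhibition above the mean inhibition across all screened compounds plus 3 SD, cut at about 44% in these data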;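 further: 0% = DMSO only wells and 100% = 100 µM nifuroxazide control wells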
STAT3 inh-2: STAT3 inhibition, confirmation assay. shares compounds with STAT3 inh-1. inhibition, % at 5.7 µM. AID 1265. 45% of 1,200 active. U3A cells, IL-6 STAT3 luciferase reporter, luminescence; cell line lacks STAT1;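 active means inhibition above the hit cutoff computed for the primary STAT3 screen, cut at about 44% in these data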;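 further: 0% = IL-6 plus DMSO and 100% = IL-6 plus nifuroxazide control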
NFkB inh 2: counter-screen for STAT3 inhibitors: NF-kappaB inhibition; shares compounds with STAT3 inh-1; HEK293T NF-kB luciferase reporter, TNF-alpha induced; inhibition, % at 5.7 µM; 36% of 1,200 active; AID 1308;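 active means inhibition above the mean of solvent-only control wells plus 3 SD, cutoff set per campaign, cut at about 13% in these data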;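 further: 0% = TNF-alpha with DMSO and 100% = TNF-alpha with MG high control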
STAT1 inh STAT3c: STAT1 inhibition in STAT3 inhibitor counter-screen; AID 1317; shares compounds with STAT3 inh-1; 27% of 1,200 active; inhibition, % at 5.7 µM; NIH 3T3 STAT1-luciferase reporter, IFN-gamma induced, luminescence;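 active means inhibition above the mean plus 3 SD of solvent-only control wells, limit set per screening run, cut at about 16% in these data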;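 further: 0% = DMSO with IFN-gamma and 100% = nifuroxazide control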
The depositor's hits bear a star; · = no result shown. Only some compounds are listed: those with a hit (about 2.2% of all), similar ones and a draw of the others.

SMILES | FLuc inhib CS | HSP90 refold inh | FLuc stim CS | PPC-1+TRAIL kill | C8 TRAIL sens | STAT3 inh-1 | STAT3 inh-2 | NFkB inh 2 | STAT1 inh STAT3c
Cc1ccc2nc(-c3ccc(NC(=O)COC(=O)c4ccco4)cc3)sc2c1 | -1 | -3 | 1 | 55* | 71* | 50* | 28 | -20 | -64
CCN1CCN(C(=O)c2cc(COc3ccc4ncccc4c3)on2)CC1 | 1 | 4 | 1 | 2 | -1 | 45* | 42 | 12 | 18*
c1ccc(-c2ncc(CSc3nncn3-c3ccccc3)s2)cc1 | -1 | -7 | 1 | -12 | 13 | 12 | · | · | ·
COc1ccc(NC(=S)Nc2ncccc2C)c(OC)c1 | 9 | -2 | 0.9 | 10 | -3 | 47* | 40 | -17 | -42
COc1cc(OC)cc(C(=O)NCCC(=O)NCCc2ccc(OC)c(OC)c2)c1 | -2 | -1 | 1 | 26 | -11 | -11 | · | · | ·
O=C(N/N=C/C(Cl)=C\c1ccccc1)c1cccs1 | · | -3 | · | 5 | 26 | · | · | · | ·
Cn1c(N=Nc2ccccc2)nc2ccccc21 | 95* | 42* | 0 | 85* | 93* | 51* | -14 | -13 | -120
NS(=O)(=O)c1ccc(CCNc2ncnc3sccc23)cc1 | -2 | -1 | 1 | 12 | 15 | 54* | 48* | 13 | 23*
Cc1ccc(C(=O)COC(=O)c2cccs2)cc1 | 92* | -4 | 0.1 | 15 | 40 | 47* | 6 | -23 | -66
CCCOc1ccc(C(=O)Nc2ccc(Cl)cn2)cc1 | 53* | 13 | 0.5 | 30 | 32 | 56* | 22 | -19 | -105
CC1(C)CC2CC(C)(CN2S(=O)(=O)c2ccc(C(=O)Nc3ccc(Cl)c(S(=O)(=O)N4CCOCC4)c3)cc2)C1 (stereo unspecified) | -5 | 2 | 1.1 | 25 | 15 | 45* | 50* | 22* | 7
O=C(Cc1ccc(NC(=O)C2CCN(C(=O)C3CC3)CC2)cc1)Nc1cccc(C(=O)N2CCCC2)c1 | · | · | · | · | 1 | · | · | · | ·
O=C(O)c1ccccc1/C=N/NC(=S)NCc1ccccc1 | · | 4 | · | 5 | -1 | · | · | · | ·
CCCCC(=O)Nc1cc(OC)c(NC(=S)Nc2ccc(OC)cc2)cc1OC | · | · | · | · | 0 | · | · | · | ·
CCN(CC)S(=O)(=O)c1ccc(NC(=O)CO/N=C(\N)c2ccccc2)cc1 | · | · | · | · | 6 | · | · | · | ·
CCc1nc(Nc2ccc(OC)c(OC)c2)c2nnn(Cc3ccccc3Cl)c2n1 | -2 | 2 | 1 | -6 | 28 | 67* | 58* | 17* | 19*
C=CCN=c1scc(-c2ccc3c(c2)NC(=O)CO3)n1/N=C(\C)c1ccccn1 | -7 | 3 | 1.1 | 14 | 22 | 75* | 74* | 18* | 22*
Cc1ccc(Cn2ncc3c(N4CCN(c5ccc(C)cc5)CC4)ncnc32)cc1 | -6 | 1 | 1.1 | 15 | 41 | 69* | 63* | 20* | 8
CCc1ccc(CN2CCN(C(=O)c3cccc(OC)c3OC)CC2)cc1 | 1 | 0 | 1 | 22 | 18 | 60* | 41 | 10 | 6
CCCCCn1ccc(=N)cc1 | -6 | -2 | 1.1 | 36 | 3 | 29 | · | · | ·
COc1cccc(C(=O)/C=C2\Sc3ccccc3N2C)c1 | 79* | 0 | 0.2 | 50 | 51* | 9 | · | · | ·
O=C(Nc1ccc(NC(=O)c2cccc([N+](=O)[O-])c2)cc1)c1cccc([N+](=O)[O-])c1 | · | 3 | · | · | -1 | · | · | · | ·
Cc1ccc(-n2ncc3c(SCc4cccnc4)ncnc32)c(C)c1 | 3 | -2 | 1 | 29 | 15 | 75* | 68* | 4 | 6
COc1ccc(C(=O)O)cc1S(=O)(=O)Nc1ccccc1C(=O)NCc1ccc2c(c1)OCO2 | · | · | · | · | 8 | · | · | · | ·
CCc1c(C)nc2ncnn2c1NCCc1ccc(Cl)cc1 | -2 | 1 | 1 | 0 | 14 | 54* | 59* | 16* | 25*
SMILES | FLuc inhib CS | HSP90 refold inh | FLuc stim CS | PPC-1+TRAIL kill | C8 TRAIL sens | STAT3 inh-1 | STAT3 inh-2 | NFkB inh 2 | STAT1 inh STAT3c
COc1ccc(O)c(C(=O)c2coc(=N)c(C(=O)Nc3ccc(SC(F)F)cc3)c2)c1 | -3 | -2 | 1 | 3 | 12 | 11 | · | · | ·
Cc1cnc(C(=O)NC2CCSc3ccccc32)cn1 (stereo unspecified) | · | 0 | · | · | -6 | · | · | · | ·
C/C(=N\OC(=O)c1c(-c2c(F)cccc2Cl)noc1C)c1nccs1 | -3 | -4 | 1 | 25 | -4 | 6 | · | · | ·
CCN(CC)S(=O)(=O)c1ccc(C(=O)Nc2ccc(Cc3ccncc3)cc2)cc1 | -5 | -3 | 1.1 | 8 | 32 | 64* | 61* | 16* | 16*
Cc1[nH]n(-c2ccccc2)c(=O)c1N=Nc1ccc2c(c1)OCCO2 | 23 | -1 | 0.8 | 1 | 13 | 0 | · | · | ·
c1ccc(OCCCCn2cnc3ccccc32)cc1 | -4 | 7 | 1 | -6 | 7 | 44* | 35 | -7 | -2
COc1cccc2cc(-c3nnc(-c4ccccc4)o3)c(=O)oc12 | 91* | 4 | 0.1 | · | 38 | 46* | 31 | 3 | -67
COCCCn1c(SCC(=O)NC2CCCCC2)nc2ccccc2c1=O | · | -1 | · | · | 2 | · | · | · | ·
O=C(Nc1ccc(-c2nc3ccccc3o2)cc1)c1ccc(N2C(=O)C3C4C=CC(C4)C3C2=O)cc1 (stereo unspecified) | -4 | 1 | 1 | 30 | 40 | 74* | 68* | 17* | -11
O=C(Nc1nccs1)c1ccc(-c2ccc([N+](=O)[O-])cc2)o1 | 21 | 6 | 0.8 | 28 | 23 | 26 | · | · | ·
Cc1c(C(=O)Nc2nc3ccccc3[nH]2)cccc1[N+](=O)[O-] | 17 | 4 | 0.8 | 4 | -2 | -11 | · | · | ·
Cc1ccc(NC(=O)Nc2ccnc(-c3cccnc3)n2)cc1 | 1 | -2 | 1 | 20 | 9 | 66* | 70* | 1 | 23*
CCCCn1c2c(c(=N)c3c1CCC3)CCC2 | 1 | 2 | 1 | -3 | 12 | 53* | 33 | -1 | 22*
CCCCC(=O)Nc1ccc(C(=O)N2CCN(C)CC2)cc1 | 1 | 3 | 1 | 21 | -9 | 1 | · | · | ·
COCCCN1C(=O)c2ccc(C(=O)OCC(=O)N3CCN(c4ccccc4)CC3)cc2C1=O | · | · | · | · | 4 | · | · | · | ·
Fc1ccc(C2Nc3cccc4cccc(c34)N2)cc1 | · | 1 | · | · | 13 | · | · | · | ·
Cc1csc(NC(=O)Cc2nn(C)c(=O)c3ccccc23)n1 | -5 | 3 | 1 | 17 | 17 | 54* | 60* | 18* | 21*
